This is an account of results in PMC9052940 (RSC Advances, 2020).

Data set [1] is described as follows: PIT-slope characterization. The format is physicochemical. The settings on record: molar fraction; added to 3%C10E4/n-octane/10^−2 M NaClaq. The essentials:
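Increasing amounts of test surfactant added to a reference system of 3% C10E4/n-octane/aqueous NaCl. The shift in phase inversion temperature was recorded against concentration and against molar fraction, x = moles added/(moles C10E4 + moles added). Pure n-alkyl-β-D-glucosides and maltosides served as linear references. Average error below 10%.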

The conditions of data set [2]: cited from earlier work.
The conditions of data set [3]: 3%C10E4/n-octane/10^−2 M NaClaq; cited from earlier work.
The conditions of data set [4]: parameter of the normalized HLD; cited from earlier work.
For data set [5] the following is noted: calculated from NMR experiments in D2O solutions; cited from earlier work.
[6] abbreviates: a = turbid solutions close and above CMC.

Read-outs that look alike come from different tables or passages of the source.

For `CCCCCCCCCCCCO[C@@H]1O[C@H](CO)[C@@H](O)[C@H](O)[C@H]1O` [β-D-Glucoside C12], the dPIT/dx in data set [1] stood at 27.0 °C. Moreover, in data set [2] (setting [6]), the CMC was 0.13 mmol/L and the γCMC is 33.1 mN m^−1. In data set [2] (ref 44), the CMC is 0.19 mmol/L and the γCMC is 39.4 mN m^−1.
Take `CCCCCCCCCCO[C@@H]1O[C@H](CO)[C@@H](O)[C@H](O)[C@H]1O` [β-D-Glucoside C10]: the dPIT/dx in data set [1] turned out to be 47.8 °C. Further, in data set [2] (ref 44), the CMC was 2.2 mmol/L and the γCMC is 27.7 mN m^−1.
`CCCCCCCCO[C@@H]1O[C@H](CO)[C@@H](O)[C@H](O)[C@H]1O` [β-D-Glucoside C8, n-octyl-β-D-glucoside] yielded a dPIT/dx in data set [1] of 77.8 °C. In data set [2] (ref 44), the CMC was 25.0 mmol/L and the γCMC is 30.1 mN m^−1.
For `CCCCCCCCCCCCO[C@H]1O[C@H](CO)[C@@H](O[C@H]2O[C@H](CO)[C@@H](O)[C@H](O)[C@H]2O)[C@H](O)[C@H]1O` [α-D-Maltoside C12], in data set [2] (setting [6]), the CMC is 0.12 mmol/L and the γCMC was 35.9 mN m^−1.
On to `CCCCCCCCCCCCCCCC(=O)OC[C@H]1OC(O)[C@H](O)[C@H]1O` (single isomer, unassigned) [5-O-Xylose monoester (α, β isomers) C16], for which, in data set [2] (setting [6]), the CMC is 0.022 mmol/L and the γCMC is listed as 41.0 mN m^−1.
In data set [1], `CCCCCCCCCCO[C@@H]1O[C@H](CO)[C@@H](O[C@H]2O[C@H](CO)[C@@H](O)[C@H](O)[C@H]2O)[C@H](O)[C@H]1O` [β-D-Maltoside C10] registered a dPIT/dx of 123.0 °C. The CMC in data set [2] (ref 34) is 2.19 mmol/L; in data set [2] (ref 45) it was 1.95 mmol/L. In data set [2] (ref 45), the γCMC was 36.7 mN m^−1.
On to `CCCCCCCCCO[C@@H]1O[C@H](CO)[C@@H](O[C@H]2O[C@H](CO)[C@@H](O)[C@H](O)[C@H]2O)[C@H](O)[C@H]1O` [β-D-Maltoside C9], for which the CMC in data set [2] (ref 34) was 6.50 mmol/L.
Take `CCCCCCCCCCOCCOCCOCCOCCO` [C10E4]: the “PIT (Phase Inversion Temperature) of the reference system” value in data set [3] was 23.9 °C. Besides, in data set [4], the PACN1 is 8.2.
As to `CCCCCCCCCCCCCCO[C@@H]1O[C@H](CO)[C@@H](O[C@H]2O[C@H](CO)[C@@H](O)[C@H](O)[C@H]2O)[C@H](O)[C@H]1O` [β-D-Maltoside C14], in data set [1], the dPIT/dx was 80.7 °C. In data set [2] (ref 34), the CMC is 0.0167 mmol/L.
`CCCCCCCCCCCCO[C@@H]1O[C@H](CO)[C@@H](O[C@H]2O[C@H](CO)[C@@H](O)[C@H](O)[C@H]2O)[C@H](O)[C@H]1O` [β-D-Maltoside C12, n-dodecyl-β-D-maltoside] yielded a dPIT/dx in data set [1] of 112.2 °C. In addition, the values for the CMC in data set [2] (setting [6]), in data set [2] (ref 34) and in data set [2] (ref 45) were 0.13 mmol/L, 0.19 mmol/L and 0.15 mmol/L, respectively. Further, the γCMC in data set [2] (setting [6]) is 33.1 mN m^−1; in data set [2] (ref 45), 35.3 mN m^−1. Also, the “Γeq (equilibrated surface excess)” value in data set [2] (ref 60) is reported as 3.32 × 10^−6 mol m^−2. In addition, the “Diffusion coefficient of micelles” value in data set [5] was 7 × 10^−11 m^2 s^−1.
For `CCCCCCCCCCCCCC(=O)OC[C@H]1OC(O)[C@H](O)[C@H]1O` (single isomer, unassigned) [5-O-Xylose monoester (α, β isomers) C14], in data set [2] (setting [6]), the CMC was 0.015 mmol/L and the γCMC was 36.0 mN m^−1.
For the compound `CCCCCCCCO[C@@H]1O[C@H](CO)[C@@H](O[C@H]2O[C@H](CO)[C@@H](O)[C@H](O)[C@H]2O)[C@H](O)[C@H]1O` [β-D-Maltoside C8], the CMC in data set [2] (ref 34) was 23.2 mmol/L.
The compound `CCCCCCCCCCCCCCCCO[C@@H]1O[C@H](CO)[C@@H](O[C@H]2O[C@H](CO)[C@@H](O)[C@H](O)[C@H]2O)[C@H](O)[C@H]1O` [β-D-Maltoside C16] gave a dPIT/dx in data set [1] of 74.3 °C. Besides, in data set [2] (ref 34), the CMC was 0.00145 mmol/L.
Take `CCCCCCCCCCCCO[C@H]1O[C@H](CO)[C@@H](O)[C@H](O)[C@H]1O` [α-D-Glucoside C12]: in data set [2] (setting [6]), the CMC is 0.042 mmol/L and the γCMC is 41.2 mN m^−1.
